Compound activity (PubChem)
A selection: hits, their analogues and other compounds. The true share with any hit is near 1.9%.
IMP-1 inhibitor = inhibitors of Pseudomonas aeruginosa IMP-1 metallo-beta-lactamase; inhibition, % at 5.6 µM; purified IMP-1, nitrocefin hydrolysis, epi-absorbance fluorescence; 290,000 tested, 0.45% active;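 active = inhibition above the mean plus 3 SD of all compounds in the same screening run, cut at about 4.5% in these data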;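 note: 0% = IMP-1 with DMSO and 100% = DMSO wells lacking enzyme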
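system = purified recombinant IMP-1 beta-lactamase | amount = 0.2 nM IMP-1, as dispensed | medium = HEPES buffer pH 7.1 with ZnSO4 and Brij 35 | times = 25 °C, 15 min preincubation, 25 min reaction | detection = plate fluorescence quenching by hydrolysis product, ex 480/em 530 nm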
NadD inh = blocks S. aureus nicotinate mononucleotide adenylyltransferase; purified NadD enzyme, colorimetric absorbance read-out; 360,000 tested, 0.78% active; inhibition, % at 20 µM; in the data active = inhibition above about 26%
VIM-2 inh = blocks Pseudomonas aeruginosa VIM-2 metallo-beta-lactamase; inhibition, % at 5.6 µM; purified VIM-2, nitrocefin hydrolysis, epi-absorbance fluorescence; 290,000 tested, 0.89% active; AID 1527;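 active = inhibition above the mean of all tested compounds plus 3 SD, cutoff set per screening run, cut at about 7.5% in these data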;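 note: red hydrolysis product quenches plate fluorescence so inhibitors raise well fluorescence; 0% = enzyme with DMSO and 100% = DMSO without enzyme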
core dimer inh = HCV core protein dimerization inhibition. TR-FRET GST/Flag-core106 dimerization, 1536-well. inhibition, % at 5 µM. 300,000 tested, 0.33% active. AID 1899;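 active = inhibition above the mean of all tested compounds plus 3 SD, set per screening campaign, cut at about 45% in these data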
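System: GST-tagged and Flag-tagged HCV core protein residues 1-106 / Input: core106 proteins, GST 13.5 nM and Flag 17 nM / Buffer or medium: KF-containing HEPES buffer, pH 7.45, DTT, CHAPS, BSA / Probe or stimulus: Eu-anti-GST and XL665-anti-Flag labelled anti-tag antibodies / Schedule: 4 h, 22.5 °C incubation / Technique: TR-FRET 671 and 617 nm emission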
* hit, by the source's call; . = not tested or not shown.

SMILES | IMP-1 inhibitor | NadD inh | VIM-2 inh | core dimer inh
O=c1c2[nH]c3ccc(F)cc3c2ncn1CCCN1CCOCC1 | 3 | 4 | 0 | 2
CCn1c(SCC(=O)N2CCOCC2)nc2c([nH]c3ccccc32)c1=O | -1 | -3 | 8.0* | 8
COc1ccc(OC)c(S(=O)(=O)N(C)CC(=O)N2CCN(c3ccc(F)cc3)CC2)c1 | 0 | 4 | 1 | 3
CC(C)CCn1c2ccccc2c2cc(CC(N)=O)ccc21 | -2 | -3 | -4 | -2
Fc1cc(F)cc(Nc2nc(Cl)nc(NC3CCCC3)n2)c1 | . | -4 | . | .
CCN(CC)CCNC(=O)CSc1c2c(nc3cc(Cl)ccc13)CCCC2 | -1 | -6 | 8.4* | 6
CCOC(=O)Cc1csc(N/N=C\c2ccccc2OC)n1 | 0 | -1 | -1 | 0
Cc1ccc(C)c(NCCCCC(=O)O)c1 | . | 1 | . | .
C/C(=N\Nc1nc(-c2ccc(C)cc2C)cs1)c1cc2ccccc2oc1=O | -4 | 10 | -5 | 51*
CCOc1ccc(CCN2C(=O)C(=O)N([C@@H](Cc3ccccc3)CN3CCC[C@H]3CN3C(=O)C(=O)NC[C@@H]3Cc3ccc(O)cc3)C[C@@H]2Cc2ccc(O)cc2)cc1 | . | 29 | . | .
Cc1ccc(NC(=O)CN2C(=O)S/C(=C/c3ccc(-c4cc(C(=O)O)ccc4C)o3)C2=O)cc1C | -1 | 50* | -1 | 9
CC(OC(=O)c1ccc(NC(=O)CC#N)cc1)C(=O)Nc1nc(-c2ccccc2)cs1 (stereo not drawn) | . | 24 | . | 21
COc1ccccc1CC(=O)N1CCCC1 | -1 | 0 | -4 | 1
CCCCN(CCCC)C(=O)C1(P(=O)(c2ccccc2)c2ccccc2)CCC1 | -1 | -3 | -3 | 3
Cc1ccc(N/C(CSC(N)=O)=N/S(=O)(=O)c2ccccc2)cc1 | 4.8* | 2 | -1 | -5
COc1cc(OC)cc(C2=Cc3ccc(OC)cc3C(CC(C)=O)N2c2ccc(-c3cncnc3)cc2)c1 (stereo not drawn) | . | 0 | . | .
CCOc1cc(C(=O)OCC(=O)NCc2ccco2)cc(OCC)c1OCC | 4 | 2 | -2 | 52*
O=C(O)c1cccc(N/N=C/c2cc(Br)cc(Br)c2O)c1 | -2 | 0 | -2 | 1
Cc1cnn(-c2nc(-c3cccs3)cc(C(F)(F)F)n2)c1 | -1 | -13 | 8.1* | 1
CCC1=NN2C(=N)/C(=C\c3cccn3-c3ccc(Cl)cc3)C(=O)N=C2S1 | -5 | 14 | -3 | 42
Cc1ccnc(N/C=C(/NC(=O)c2ccccc2)C(=O)N/N=C\c2ccc(Cl)cc2)n1 | 0 | 7 | 1 | 2
Cc1c(OCC(=O)N[C@@H](Cc2ccccc2)C(=O)O)ccc2c1oc(=O)c1ccccc12 | -3 | 4 | 12* | -1
CNC(=O)c1c(C)[nH]c(=S)c(C#N)c1-c1ccco1 | 18* | -2 | 1 | 3
O=C(CN(Cc1ccccc1)S(=O)(=O)c1ccc(F)cc1)NCc1ccccn1 | -1 | -6 | -1 | -5
Cc1ccc(NC(=O)CS(=O)CC(=O)Nc2ccccc2-c2ccc(C)o2)cc1 (stereo not drawn) | 3 | -6 | 9.1* | -2
SMILES | IMP-1 inhibitor | NadD inh | VIM-2 inh | core dimer inh
COC(=O)c1ccccc1NC(=O)c1ccc2nccnc2c1 | 0 | 20 | 5 | 51*
O=C(NCCc1ccccc1)c1ccc(Cl)cc1[N+](=O)[O-] | -1 | -5 | 0 | .
O=C(Nc1ccccc1N1CCOCC1)c1ccc([N+](=O)[O-])s1 | . | -3 | . | .
CC(=O)COc1ccc2c3c(c(=O)oc2c1C)CCCCC3 | -1 | 0 | -6 | -19
COC(=O)c1c(NC(=O)CSc2ncn[nH]2)sc(C)c1C | . | -1 | . | -5
COc1ccc2c(c1)c(/C=C/c1cc[n+](C)cc1)cn2C | -1 | 15 | 9.7* | -22
O=C(COC(=O)c1ccc(CO)cc1)Nc1ccc2ccccc2c1 | . | 10 | . | .
O=C(OCC(=O)N1CCN(C(=O)c2ccco2)CC1)c1cc(-c2ccccc2)nc2ccccc12 | 0 | 16 | 11* | 11
O=C(N/N=C/c1cc([N+](=O)[O-])cc([N+](=O)[O-])c1O)/C(=C\c1cccs1)NC(=O)c1ccccc1 | -3 | 39* | -2 | 12
c1cc2c(cc1Nc1nc(-c3ccc4c(c3)OCO4)cs1)OCCO2 | 1 | 40* | 0 | 13
Cc1ccc(-c2ccc(C(=O)Nc3ccccc3)o2)c2ccccc12 | 2 | 10 | -1 | 1
Nc1nc(-c2ccc3c(c2)OCCO3)c(CC(=O)O)s1 | 9.9* | 6 | 2 | .
N/C(=N\O)c1ccc(N2CCN(c3ncccc3C(F)(F)F)CC2)nc1 | -1 | -5 | 1 | -5
O=C(Nc1ccc(Cl)c([N+](=O)[O-])c1)c1cnccn1 | -1 | 5 | 2 | 55*
O=C(CNC(=O)c1cncc(Br)c1)Nc1ccc(F)c(F)c1F | -1 | 2 | -1 | -4
COc1cccc2c1C(=O)c1c(O)c3c(c(O)c1C2=O)C[C@@](O)(C(=O)CO)C[C@@H]3OC1CC(N)C(O)C(C)O1 (stereo partly drawn) | . | 53* | . | .
CCCC(C)(C)C(=O)N1CCC1(C)C(=O)NS(=O)(=O)c1cccc(Cl)c1 (stereo not drawn) | . | 0 | . | .
CCCn1c(C(C)NC(=O)c2ccccc2)nc2ccccc21 (stereo not drawn) | -2 | -5 | 0 | .
O=C(C1=COCCO1)N(Cc1nnc(-c2ccccc2Cl)o1)C1CC1 | . | 0 | . | .
CCN(CC)CCCN(Cc1cc2cc(OC)c(OC)cc2[nH]c1=O)C(=O)Nc1ccccc1 | -2 | -2 | 7.9* | 3
COc1ccc(-c2cc(C(F)(F)F)n3nc(C(=O)NCc4ccco4)cc3n2)cc1OC | -1 | -11 | 8.7* | 10
C[C@@H](CN1C(=O)C(=O)NC[C@@H]1Cc1ccc(O)cc1)NC(=O)Cc1ccccc1 | 13* | 4 | -1 | 15
Cc1cc(C)c2c(n1)sc1c(O)cc(=O)[nH]c12 | 1 | 0 | 1 | 5
CCn1c2ccccc2c2cc(NC(=O)COc3ccc(OC)cc3)ccc21 | -2 | -2 | -4 | 7
CCCn1c(=O)c2sccc2n2c(CCCC(=O)NCc3cccnc3)nnc12 | 0 | -5 | 4 | 2
CC1CCN(C(=O)C2CCC(C)(C(=O)O)C2(C)C)CC1 (stereo not drawn) | -6 | -1 | -4 | -12
Cc1ccc2cc3cc(C(=O)NCCCN4CC(C)CC(C)C4)oc3nc2c1 (stereo not drawn) | -2 | -8 | 10* | 2
CCOC(=O)C1(C)CCN1C(=O)c1ccc(C(F)(F)F)cc1 (stereo not drawn) | . | -1 | . | .
COc1ccc(NC(=S)NNc2ccc([N+](=O)[O-])cc2S(=O)(=O)Nc2ccc(C)cc2C)cc1 | -4 | 19 | -5 | 21
COc1ccc(Nc2ncnc3ccccc23)c(OC)c1 | -2 | -5 | -5 | -1
